One block for each molecule: values may come before it.
Legend:
[1] = molecular target: T1, Renin (Homo sapiens, UniProt P00797); test: Inhibition of human recombinant renin
T1 sequence (P00797 whole entry): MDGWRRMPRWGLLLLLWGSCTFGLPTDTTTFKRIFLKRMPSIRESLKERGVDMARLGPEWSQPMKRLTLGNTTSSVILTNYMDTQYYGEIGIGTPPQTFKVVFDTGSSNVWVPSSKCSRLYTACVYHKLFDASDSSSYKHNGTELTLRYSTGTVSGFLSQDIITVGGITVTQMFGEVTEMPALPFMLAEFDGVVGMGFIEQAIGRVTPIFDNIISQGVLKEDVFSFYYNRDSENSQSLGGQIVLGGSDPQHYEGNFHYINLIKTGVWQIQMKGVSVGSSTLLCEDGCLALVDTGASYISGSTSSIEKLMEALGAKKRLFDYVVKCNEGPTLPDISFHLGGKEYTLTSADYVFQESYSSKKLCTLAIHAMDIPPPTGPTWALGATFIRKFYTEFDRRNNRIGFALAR

[2] = molecular target: T1, Renin; test: Inhibition of human recombinant renin in presence of human plasma by competitive radioimmunoassay; type: cell-free
[3] = Clearance in rat at 2 mg/kg, iv; type: ADME, organism-based; design: dose 2 mg/kg, route intravenous; details: in vivo
Procedure, shortened: (§1)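 Rats dosed with the fumarate salt at 10 mg/kg by oral route and 2 mg/kg intravenously. Plasma concentrations measured over time, and PK parameters derived from them.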

[4] = Cmax in rat at 10 mg/kg, po and 2 mg/kg, iv; type: ADME, organism-based; details: in vivo; procedure, shortened: as §1
[5] = Oral bioavailability in rat at 10 mg/kg; type: ADME, organism-based; details: in vivo; procedure, shortened: as §1
[6] = AUC (infinity) in rat at 10 mg/kg, po and 2 mg/kg, iv; type: ADME, organism-based; details: plasma; procedure, shortened: as §1
[7] = Tmax in rat at 10 mg/kg, po and 2 mg/kg, iv; type: ADME, organism-based; details: in vivo; procedure, shortened: as §1
[8] = Volume of distribution at steady state in rat at 10 mg/kg, po and 2 mg/kg, iv; type: ADME, organism-based; details: in vivo, read-out: Vdss
[9] = AUC (0 to t) in rat at 10 mg/kg, po and 2 mg/kg, iv; type: ADME, organism-based; details: plasma; procedure, shortened: as §1
[10] = Half life in rat at 10 mg/kg, po and 2 mg/kg, iv; type: ADME, organism-based; details: in vivo; procedure, shortened: as §1
[11] = in vivo; details: rat, po
[12] = molecular target: Voltage-gated inwardly rectifying potassium channel KCNH2 (Homo sapiens, UniProt Q12809); test: Inhibition of human ERG by patch clamp assay
[13] = Terminal half life in dog; type: ADME, organism-based, Canis lupus familiaris; details: in vivo, read-out: beta t1/2 (converted)
[14] = Solubility in water; type: physicochemical
[15] = test system: Macaca fascicularis; test: Oral bioavailability in cynomolgus monkey; details: in vivo
[16] = Oral bioavailability in dog; type: ADME, organism-based, Canis lupus familiaris; details: in vivo
[17] = organism: Macaca fascicularis; test: Terminal half life in cynomolgus monkey; details: in vivo, read-out: beta t1/2 (converted)

Voltage-gated inwardly rectifying potassium channel KCNH2, sequence (Q12809 whole entry): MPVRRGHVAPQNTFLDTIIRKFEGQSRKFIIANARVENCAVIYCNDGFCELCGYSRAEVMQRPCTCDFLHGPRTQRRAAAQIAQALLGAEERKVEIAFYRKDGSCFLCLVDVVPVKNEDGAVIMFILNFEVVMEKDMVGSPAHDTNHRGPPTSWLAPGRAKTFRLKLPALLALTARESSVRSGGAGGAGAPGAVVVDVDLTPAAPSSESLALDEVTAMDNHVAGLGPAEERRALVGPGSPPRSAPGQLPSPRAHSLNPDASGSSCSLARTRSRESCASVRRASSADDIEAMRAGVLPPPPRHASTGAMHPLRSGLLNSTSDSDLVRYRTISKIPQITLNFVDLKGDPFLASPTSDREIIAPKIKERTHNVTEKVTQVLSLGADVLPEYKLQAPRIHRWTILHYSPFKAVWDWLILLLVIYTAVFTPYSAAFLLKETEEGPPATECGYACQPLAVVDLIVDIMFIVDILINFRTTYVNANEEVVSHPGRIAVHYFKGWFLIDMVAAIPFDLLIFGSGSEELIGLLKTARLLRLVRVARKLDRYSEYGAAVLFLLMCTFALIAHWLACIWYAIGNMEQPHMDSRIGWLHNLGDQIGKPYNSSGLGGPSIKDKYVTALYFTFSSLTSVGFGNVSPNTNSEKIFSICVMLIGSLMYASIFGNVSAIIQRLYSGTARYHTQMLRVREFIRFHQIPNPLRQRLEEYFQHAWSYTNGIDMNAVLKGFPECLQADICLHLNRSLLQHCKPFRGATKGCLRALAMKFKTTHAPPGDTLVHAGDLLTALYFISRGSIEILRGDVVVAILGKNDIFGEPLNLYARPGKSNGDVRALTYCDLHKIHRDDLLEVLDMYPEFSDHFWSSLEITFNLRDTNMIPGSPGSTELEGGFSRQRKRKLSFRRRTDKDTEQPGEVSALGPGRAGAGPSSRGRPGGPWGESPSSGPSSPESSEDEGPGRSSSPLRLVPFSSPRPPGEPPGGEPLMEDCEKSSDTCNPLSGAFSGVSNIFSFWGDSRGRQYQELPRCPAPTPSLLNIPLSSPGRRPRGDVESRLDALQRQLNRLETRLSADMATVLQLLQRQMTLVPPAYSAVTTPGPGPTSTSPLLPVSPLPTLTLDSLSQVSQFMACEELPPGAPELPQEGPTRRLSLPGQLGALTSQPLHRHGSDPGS

clearance [3]: 59 mL/min/kg | Cmax [4]: 91 ng/mL | bioavailability [5]: 35.8% | AUC(0-inf) [6]: 882 ng·h/mL | Tmax [7]: 3 h | Vd [8]: 22 L/kg
Compound: CCOCCCO[C@@H](c1ccccc1)[C@@H]1CCCN(C(=O)N[C@H](CNC)CC2CCCCC2)C1.O=C(O)/C=C/C(=O)O

clearance [3]: 79 mL/min/kg | Cmax [4]: 135 ng/mL | AUC(0-t) [9]: 745 ng·h/mL | bioavailability [5]: 48.3% | AUC(0-inf) [6]: 833 ng·h/mL | half-life [10]: 8.7 h | Tmax [7]: 3 h | Vd [8]: 55 L/kg
Compound: CCOCCCC[C@@](O)(c1ccccc1)[C@@H]1CCCN(C(=O)N[C@H](CNC)CC2CCCCC2)C1.O=C(O)/C=C/C(=O)O

IC50 [1]: 0.011 µM | IC50 [2]: 0.084 µM
Compound: CCOCCCO[C@@H](c1cccc(F)c1)[C@@H]1CCCN(C(=O)N[C@H](CNC)CC2CCCCC2)C1

IC50 [1]: 0.04 µM | IC50 [2]: 0.447 µM
Compound: CCOCCCO[C@@H](c1ccccc1)[C@@H]1CCCN(C(=O)N[C@H](CNC)CC2CCCCC2)C1

IC50 [1]: 0.004 µM
Compound: CCOCCCO[C@@H](c1cccc(Cl)c1)[C@@H]1CCCN(C(=O)N[C@H](CNC)CC2CCCCC2)C1

clearance [3]: 46 mL/min/kg | Cmax [4]: 28 ng/mL | AUC(0-t) [9]: 221 ng·h/mL | bioavailability [5]: 7.5% | AUC(0-inf) [6]: 192 ng·h/mL | half-life [10]: 5.1 h | Tmax [7]: 2.3 h | Vd [8]: 56 L/kg
Compound: COCCCC[C@@](O)(c1ccccc1)[C@@H]1CCCN(C(=O)N[C@H](CN)CC2CCCCC2)C1.O=C(O)/C=C/C(=O)O

clearance [3]: 33 mL/min/kg | Cmax [4]: 73 ng/mL | half-life [13]: 16 h | bioavailability [5]: 12.9% | solubility [14]: > 1000 µg/mL | AUC(0-inf) [6]: 530 ng·h/mL | Tmax [7]: 3.3 h | bioavailability [15]: 17% | bioavailability [16]: 38% | half-life [17]: 16 h
Compound: CNC[C@H](CC1CCCCC1)NC(=O)N1CCC[C@@H]([C@@](O)(CCCCOC)c2cccc(Cl)c2)C1.O=C(O)/C=C/C(=O)O
IC50 [12]: > 30 µM

IC50 [1]: 0.125 µM
Compound: CCOCCCO[C@@H](c1cccc(Cl)c1Cl)[C@@H]1CCCN(C(=O)N[C@H](CNC)CC2CCCCC2)C1

Continued, molecule first:

Compound: CNC[C@H](CC1CCCCC1)NC(=O)N1CCC[C@@H]([C@@H](OCCCOC)c2cccc(Cl)c2Cl)C1
IC50 [1]: 0.609 µM

Compound: CNC[C@H](CC1CCCCC1)NC(=O)N1CCC[C@@H]([C@@](O)(CCCCOC)c2cccc(Br)c2)C1
IC50 [1]: 0.00013 µM | IC50 [2]: 0.012 µM

Compound: CNC[C@H](CC1CCCCC1)NC(=O)N1CCC[C@@H]([C@@](O)(CCCCOC)c2cccc(F)c2F)C1
IC50 [1]: 0.00014 µM | IC50 [2]: 0.02 µM

Compound: CNC[C@H](CC1CCCCC1)NC(=O)N1CCC[C@@H]([C@@](O)(CCCCOC)c2cccc(Cl)c2F)C1.O=C(O)/C=C/C(=O)O
clearance [3]: 30 mL/min/kg | Cmax [4]: 28 ng/mL | bioavailability [5]: 5.5% | AUC(0-inf) [6]: 254 ng·h/mL | half-life [10]: 8 h | Tmax [7]: 4.3 h | Vd [8]: 16 L/kg

Compound: CNC[C@H](CC1CCCCC1)NC(=O)N1CCC[C@@H]([C@@](O)(CCCCOC)c2cccc(OC(F)(F)F)c2)C1
IC50 [1]: 0.069 µM

Compound: COCCCC[C@@](O)(c1cccc(Cl)c1)[C@@H]1CCCN(C(=O)N[C@H](CNCC(F)(F)F)CC2CCCCC2)C1
IC50 [1]: 0.046 µM | IC50 [2]: 1.4 µM

Compound: CNC[C@H](CC1CCCCC1)NC(=O)N1CCC[C@@H]([C@@](O)(CCCCOC)c2ccccc2)C1
IC50 [1]: 0.007 µM | IC50 [2]: 0.064 µM

Compound: CNC[C@H](CC1CCCCC1)NC(=O)N1CCC[C@@H]([C@@](O)(CCCCOC)c2cccc(C(F)(F)F)c2)C1
IC50 [1]: 0.007 µM | IC50 [2]: 0.389 µM

Compound: COCCCOc1cc(C[C@@H](C[C@H](N)[C@@H](O)C[C@H](C(=O)NCC(C)(C)C(N)=O)C(C)C)C(C)C)ccc1OC
bioavailability [11]: 2.4%

Compound: CNC[C@H](CC1CCCCC1)NC(=O)N1CCC[C@@H]([C@@](O)(CCCCO)c2cccc(Cl)c2)C1
IC50 [1]: 0.021 µM | IC50 [2]: 0.315 µM

Compound: CNC[C@H](CC1CCCCC1)NC(=O)N1CCC[C@@H]([C@@](O)(CCCCOC)c2cccc(Cl)c2)C1
IC50 [2]: 0.013 µM

Compound: CNC[C@H](CC1CCCCC1)NC(=O)N1CCC[C@@H]([C@@](O)(CCCCOC)c2cccc(F)c2)C1
IC50 [1]: 0.003 µM | IC50 [2]: 0.047 µM

Compound: CNC[C@H](CC1CCCCC1)NC(=O)N1CCC[C@@H]([C@@](O)(CCCCOC)c2ccccc2Cl)C1
IC50 [1]: 0.007 µM | IC50 [2]: 0.151 µM

From ChEMBL document CHEMBL1136958, “Design and optimization of renin inhibitors: Orally bioavailable alkyl amines” (Bioorg Med Chem Lett, 2009)
